Source: ChEMBL document CHEMBL1145786, “Synthesis and structure-activity relationship of alpha-sulfonylhydroxamic acids as novel, orally active matrix metalloproteinase inhibitors for the treatment of osteoarthritis” (J Med Chem, 2003)

Experiments:
[1] = biological target: T1, Disintegrin and metalloproteinase domain-containing protein 17 (Homo sapiens, UniProt P78536); experiment: Inhibition of Tumor necrosis factor alpha converting enzyme at 10 uM
[2] = biological target: T2, Interstitial collagenase (Homo sapiens, UniProt P03956); experiment: In vitro inhibition of matrix metalloprotease-1
T2 sequence (P03956 whole entry): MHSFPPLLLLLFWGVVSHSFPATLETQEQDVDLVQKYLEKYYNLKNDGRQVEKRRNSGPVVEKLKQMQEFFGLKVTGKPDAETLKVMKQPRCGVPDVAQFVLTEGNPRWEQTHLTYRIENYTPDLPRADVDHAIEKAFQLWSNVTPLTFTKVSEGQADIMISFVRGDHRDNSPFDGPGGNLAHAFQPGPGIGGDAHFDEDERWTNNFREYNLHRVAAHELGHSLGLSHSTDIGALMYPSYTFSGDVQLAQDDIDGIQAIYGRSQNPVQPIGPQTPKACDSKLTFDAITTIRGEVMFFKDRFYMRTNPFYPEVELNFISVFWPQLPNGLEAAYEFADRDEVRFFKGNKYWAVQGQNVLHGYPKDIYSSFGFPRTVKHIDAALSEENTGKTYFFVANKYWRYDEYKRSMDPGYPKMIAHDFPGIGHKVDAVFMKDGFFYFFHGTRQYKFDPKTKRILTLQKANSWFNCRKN

[3] = biological target: T3, Matrix metalloproteinase-9 (Homo sapiens, UniProt P14780); experiment: In vitro inhibition of matrix metalloprotease-9
Summary of the method: (§1)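 Each inhibitor concentration tested in triplicate. IC50 derived from a four-parameter logistic fit of the data within a single experiment, and the reported value is the mean of the triplicate values.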

[4] = system: Mus musculus; experiment: Compound was tested in vivo for inhibition using dialysis implant, values expressed relative to activity of CGS-27023 at dose 25 mg/kg(po)(60 +/-4); format: functional
Summary of the method: (§2)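 Groups of mice dosed orally at 25 mg/kg with drug or vehicle carrying an implanted enzyme-containing dialysis bag. After 1 h of exposure, bag retrieved, and enzyme activity inside measured spectrophotometrically against bags from vehicle-treated mice. Percent inhibition expressed relative to CGS-27023 (set as 1) run as standard.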

[5] = biological target: T3, Matrix metalloproteinase-9; experiment: Inhibition of Matrix metalloprotease-9 at 10 uM
Summary of the method: (§3)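 Single-point enzyme inhibition at 10 µM inhibitor, reported as percent inhibition. Full dose-response curves were run only where inhibition reached at least 60% at 10 µM.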

[6] = biological target: T1, Disintegrin and metalloproteinase domain-containing protein 17; experiment: In vitro inhibition against tumor necrosis factor alpha converting enzyme at 10 uM concentration; summary of the method: as §3
[7] = biological target: T4, Collagenase 3 (Homo sapiens, UniProt P45452); experiment: In vitro inhibition of matrix metalloprotease-13
[8] = biological target: T1, Disintegrin and metalloproteinase domain-containing protein 17; experiment: Inhibition of Tumor necrosis factor alpha converting enzyme
[9] = system: Mus musculus; experiment: Compound was tested in vivo for inhibition using dialysis implant, value expressed relative to activity of CGS-27023 at dose 25 mg/kg(po) (66 +/- 4); format: functional; summary of the method: as §2
[10] = system: Rattus norvegicus; experiment: Compound was tested in vivo for inhibition in rat sponge-wrapped cartilage model, value expressed relative to activity of CGS-27023 at dose 25 mg/kg (p.o.) in (52+/-4); format: functional; details: route oral
Summary of the method: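 Oral dosing at 25 mg/kg once daily for 3 weeks, with CGS-27023 as comparator. Read-out was percent inhibition of degradation of bovine cartilage in the sponge-wrapped implant.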

[11] = biological target: T2, Interstitial collagenase; experiment: Inhibition of Matrix metalloprotease-1; summary of the method: as §1
[12] = biological target: T3, Matrix metalloproteinase-9; experiment: Inhibition of Matrix metalloprotease-9; summary of the method: as §1
[13] = biological target: T4, Collagenase 3; experiment: Inhibition of Matrix metalloprotease-13
[14] = system: Mus musculus; experiment: Compound was tested in vivo for inhibition using dialysis implant, value expressed relative to activity of CGS-27023 at dose 25 mg/kg(po)(53 +/- 4); format: functional; summary of the method: as §2
[15] = biological target: T5, Interstitial collagenase (Homo sapiens) (UniProt P03956); experiment: Inhibition of Matrix metalloprotease-1 at 10 uM; summary of the method: as §3
T5 sequence (whole entry): T2 sequence (P03956 whole entry)

[16] = system: Mus musculus; experiment: Compound was tested in vivo for inhibition using dialysis implant, value expressed relative to activity of CGS-27023 at dose 25 mg/kg (p.o.) (66+/-4); format: functional; details: route oral; summary of the method: as §2
[17] = system: Mus musculus; experiment: Compound was tested in vivo for inhibition using dialysis implant, values expressed relative to activity of CGS-27023 at dose 25 mg/kg(po)(68 +/-3); format: functional; summary of the method: as §2
[18] = system: Mus musculus; experiment: Compound was tested in vivo for inhibition using dialysis implant, value expressed relative to activity of CGS-27023 at dose 25 mg/kg(po) (77+/-3); format: functional; summary of the method: as §2
[19] = system: Mus musculus; experiment: Compound was tested in vivo for inhibition using dialysis implant data, value expressed relative to activity of CGS-27023 at dose 25 mg/kg(po)(67 +/-3); format: functional; summary of the method: as §2
[20] = system: Mus musculus; experiment: Compound was tested in vivo for inhibition using dialysis implant, value expressed relative to activity of CGS-27023 at dose 25 mg/kg(po)(53 +/-4); format: functional; summary of the method: as §2
[21] = system: Mus musculus; experiment: Compound was tested in vivo for inhibition using dialysis implant data, value expressed relative to activity of CGS-27023 at dose 25 mg/kg(po) (73 +/-4); format: functional; summary of the method: as §2

T1 sequence (P78536 whole entry, the tested form may be a part): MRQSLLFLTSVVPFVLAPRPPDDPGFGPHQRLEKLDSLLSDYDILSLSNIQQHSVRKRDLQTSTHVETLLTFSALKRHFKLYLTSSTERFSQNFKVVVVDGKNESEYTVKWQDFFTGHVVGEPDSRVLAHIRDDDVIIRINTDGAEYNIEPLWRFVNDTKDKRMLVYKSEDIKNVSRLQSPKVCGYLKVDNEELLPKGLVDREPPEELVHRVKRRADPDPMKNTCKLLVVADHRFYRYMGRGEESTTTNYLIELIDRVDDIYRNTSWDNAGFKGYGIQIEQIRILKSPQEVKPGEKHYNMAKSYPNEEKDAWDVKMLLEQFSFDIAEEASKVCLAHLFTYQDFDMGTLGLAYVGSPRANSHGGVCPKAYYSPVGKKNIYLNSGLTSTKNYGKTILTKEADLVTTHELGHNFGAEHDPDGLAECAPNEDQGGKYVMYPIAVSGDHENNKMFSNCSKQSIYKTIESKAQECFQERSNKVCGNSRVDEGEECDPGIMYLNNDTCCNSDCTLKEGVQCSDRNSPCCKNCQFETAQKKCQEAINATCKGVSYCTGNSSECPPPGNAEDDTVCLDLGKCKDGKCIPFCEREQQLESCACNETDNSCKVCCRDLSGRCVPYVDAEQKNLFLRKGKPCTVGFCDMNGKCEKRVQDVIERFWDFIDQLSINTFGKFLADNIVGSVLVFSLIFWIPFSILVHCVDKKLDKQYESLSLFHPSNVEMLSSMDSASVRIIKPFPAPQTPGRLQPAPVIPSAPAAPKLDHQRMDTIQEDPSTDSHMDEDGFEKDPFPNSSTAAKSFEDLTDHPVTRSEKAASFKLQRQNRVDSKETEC
T3 sequence (P14780 whole entry): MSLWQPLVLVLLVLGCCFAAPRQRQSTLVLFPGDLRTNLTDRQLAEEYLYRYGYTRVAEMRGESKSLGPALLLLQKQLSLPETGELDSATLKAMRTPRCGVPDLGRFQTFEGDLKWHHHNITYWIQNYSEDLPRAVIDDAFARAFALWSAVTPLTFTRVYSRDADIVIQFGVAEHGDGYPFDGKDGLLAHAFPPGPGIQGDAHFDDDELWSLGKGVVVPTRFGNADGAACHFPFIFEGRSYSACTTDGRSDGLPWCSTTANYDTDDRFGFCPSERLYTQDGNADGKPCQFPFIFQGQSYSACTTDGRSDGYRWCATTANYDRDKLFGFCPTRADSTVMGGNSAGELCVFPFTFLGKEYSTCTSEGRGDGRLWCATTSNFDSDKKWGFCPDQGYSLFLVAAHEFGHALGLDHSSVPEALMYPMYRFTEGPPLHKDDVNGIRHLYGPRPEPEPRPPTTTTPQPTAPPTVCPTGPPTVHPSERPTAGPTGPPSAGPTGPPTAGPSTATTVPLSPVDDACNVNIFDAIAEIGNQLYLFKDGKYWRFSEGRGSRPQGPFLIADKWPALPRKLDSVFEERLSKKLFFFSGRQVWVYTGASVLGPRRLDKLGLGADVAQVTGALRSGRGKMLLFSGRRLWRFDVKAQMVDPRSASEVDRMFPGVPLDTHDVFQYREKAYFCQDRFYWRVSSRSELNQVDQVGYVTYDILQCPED

COc1ccc(S(=O)(=O)C(C)(Cc2ccc(OCCN(C(C)C)C(C)C)cc2)C(=O)NO)cc1 (centres undefined)
inhibition [1]: 31%

COc1ccc(S(=O)(=O)[C@](C)(Cc2ccc(OCCN3CCCCC3)cc2)C(=O)NO)cc1 (stereo in doubt; form 1)
IC50 [2]: 2530 nM | IC50 [3]: 112 nM | inhibition in vivo at 25 mg/kg [4]: 15%

COc1ccc(S(=O)(=O)C(C(=O)NO)C(C)C)cc1 (centres undefined)
inhibition [5]: 27% | inhibition [6]: 52%

C#CCC(Cc1cccnc1)(C(=O)NO)S(=O)(=O)c1ccc(OC)cc1 (centres undefined)
IC50 [7]: 32 nM | inhibition [6]: 23%

CCCCCCCC[C@@](Cc1cccnc1)(C(=O)NO)S(=O)(=O)c1ccc(OC)cc1
IC50 [8]: 669 nM

COc1ccc(S(=O)(=O)C(C)(Cc2cccnc2)C(=O)NO)cc1 (centres undefined)
inhibition [6]: 17%

CC(C)=CCC(CC=C(C)C)(C(=O)NO)S(=O)(=O)c1ccc(C)cc1
IC50 [7]: 6 nM | inhibition [6]: 36%

CC(Cc1ccc(OCCN2CCCCC2)cc1)(C(=O)NO)S(=O)(=O)c1cccs1 (centres undefined)
IC50 [2]: 99 nM | IC50 [3]: 79 nM | IC50 [7]: 85 nM | inhibition [6]: 51%

CC(Cc1ccccc1)(C(=O)NO)S(=O)(=O)c1cccs1 (centres undefined)
IC50 [2]: 49 nM | IC50 [3]: 49 nM | IC50 [7]: 37 nM | inhibition [6]: 20%

COc1ccc(S(=O)(=O)C(C)(Cc2ccc(OCCN3CCCCCC3)cc2)C(=O)NO)cc1 (centres undefined)
inhibition in vivo at 25 mg/kg [9]: 65% | inhibition in vivo at 25 mg/kg [10]: 67% | inhibition [6]: 29%

COc1ccc(S(=O)(=O)C(C)(Cc2ccc(-c3ccccc3)cc2)C(=O)NO)cc1 (centres undefined)
inhibition [6]: 17%

COc1ccc(S(=O)(=O)C(C)(Cc2ccccc2)C(=O)NO)cc1 (centres undefined)
inhibition [6]: 15%

CCOc1ccc(S(=O)(=O)C(C)(Cc2ccc(OCCN(CC)CC)cc2)C(=O)NO)cc1 (centres undefined)
IC50 [11]: 627 nM | IC50 [12]: 11 nM | IC50 [13]: 16 nM | inhibition in vivo at 25 mg/kg [14]: 74%

COc1ccc(S(=O)(=O)C(Cc2ccccc2)C(=O)NO)cc1 (centres undefined)
IC50 [7]: 100 nM

COc1ccc(S(=O)(=O)C(CC=C(C)C)(CC=C(C)C)C(=O)NO)cc1
IC50 [3]: 0.5 nM

COc1ccc(S(=O)(=O)C(C)(Cc2ccc3ccccc3c2)C(=O)NO)cc1 (centres undefined)
IC50 [3]: 8 nM

CCCCCCCCS(=O)(=O)C(C)(Cc1ccccc1)C(=O)NO (centres undefined)
inhibition [6]: 1%

COc1ccc(S(=O)(=O)C(CCC(C)C)(Cc2cccnc2)C(=O)NO)cc1 (centres undefined)
inhibition [6]: 41%

CCCC(CCC)(C(=O)NO)S(=O)(=O)c1ccc(OC)cc1
inhibition [15]: 30% | inhibition [6]: 24%

COc1ccc(S(=O)(=O)C(Cc2cccnc2)(CC(C)C)C(=O)NO)cc1 (centres undefined)
IC50 [2]: 1000 nM | inhibition [6]: 42%

COc1ccc(CS(=O)(=O)C(C)(Cc2ccccc2)C(=O)NO)cc1 (centres undefined)
IC50 [2]: 10 nM | inhibition [6]: 3%

C=CCC(CC=C)(C(=O)NO)S(=O)(=O)c1ccc(OC)cc1
inhibition [6]: 7%

CCCCCCCCS(=O)(=O)C(C)(Cc1ccc(OCCN2CCCCC2)cc1)C(=O)NO (centres undefined)
IC50 [2]: 10 nM | IC50 [3]: 23 nM | IC50 [7]: 55 nM | inhibition [6]: 65%

CCN(CC)CCOc1ccc(CC(C)(C(=O)NO)S(=O)(=O)c2ccc(OC)cc2)cc1 (centres undefined)
IC50 [3]: 13 nM | IC50 [7]: 15 nM | inhibition in vivo at 25 mg/kg [16]: 68% | inhibition [6]: 39%

COc1ccc(S(=O)(=O)C(C)(C/C=C/c2ccccc2)C(=O)NO)cc1 (centres undefined)
IC50 [2]: 299 nM | IC50 [3]: 16 nM | IC50 [7]: 12 nM | inhibition [6]: 65%

CCCC[C@@](Cc1cccnc1)(C(=O)NO)S(=O)(=O)c1ccc(OC)cc1
inhibition [5]: 88% | IC50 [8]: 764 nM

CCCCC(C(=O)NO)S(=O)(=O)c1ccc(OC)cc1 (centres undefined)
inhibition [15]: 8% | inhibition [6]: 54%

CCCCCCCCCCCCC(C(=O)NO)S(=O)(=O)c1ccc(OC)cc1 (centres undefined)
inhibition [15]: 18%

COc1ccc(S(=O)(=O)[C@](C)(Cc2ccc(OCCN3CCCCC3)cc2)C(=O)NO)cc1 (stereo in doubt; form 2)
IC50 [2]: 154 nM | IC50 [3]: 5 nM | inhibition in vivo at 25 mg/kg [17]: 69%

CCN(CC)COc1ccc(CC(C)(C(=O)NO)S(=O)(=O)c2ccc(-c3ccco3)cc2)cc1 (centres undefined)
IC50 [2]: 14 nM | IC50 [3]: 4 nM | IC50 [7]: 2 nM | inhibition [6]: 45%

COc1ccc(S(=O)(=O)C(C)(Cc2ccc(OCCN3CCCCC3)cc2)C(=O)NO)cc1 (centres undefined)
inhibition in vivo at 25 mg/kg [18]: 78% | inhibition in vivo at 25 mg/kg [10]: 69% | inhibition [6]: 41%

COc1ccc(S(=O)(=O)C(C)(Cc2ccc(OCCN3CCOCC3)cc2)C(=O)NO)cc1 (centres undefined)
IC50 [2]: 413 nM | IC50 [3]: 21 nM | inhibition in vivo at 25 mg/kg [19]: 48% | inhibition [6]: 47%

CCCCOc1ccc(S(=O)(=O)C(C)(Cc2ccc(OCCN3CCCCC3)cc2)C(=O)NO)cc1 (centres undefined)
IC50 [3]: 3 nM | inhibition in vivo at 25 mg/kg [20]: 64% | inhibition [6]: 30%

C#CCC(CC#C)(C(=O)NO)S(=O)(=O)c1ccc(OC)cc1
inhibition [6]: 20%

COc1ccc(S(=O)(=O)C(C)(Cc2ccc(OCCCN3CCN(c4cccc(Cl)c4)CC3)cc2)C(=O)NO)cc1 (centres undefined)
IC50 [3]: 7 nM | inhibition [6]: 40% | inhibition in vivo at 25 mg/kg [21]: 72%
